{"source": "ChEMBL document CHEMBL1155235", "about": "(Eur J Med Chem, 2009)", "key": {"[1]": {"molecular_target": "T1, Cannabinoid receptor 2 (Rattus norvegicus) (UniProt Q9QZN9)", "T1 sequence (whole entry)": "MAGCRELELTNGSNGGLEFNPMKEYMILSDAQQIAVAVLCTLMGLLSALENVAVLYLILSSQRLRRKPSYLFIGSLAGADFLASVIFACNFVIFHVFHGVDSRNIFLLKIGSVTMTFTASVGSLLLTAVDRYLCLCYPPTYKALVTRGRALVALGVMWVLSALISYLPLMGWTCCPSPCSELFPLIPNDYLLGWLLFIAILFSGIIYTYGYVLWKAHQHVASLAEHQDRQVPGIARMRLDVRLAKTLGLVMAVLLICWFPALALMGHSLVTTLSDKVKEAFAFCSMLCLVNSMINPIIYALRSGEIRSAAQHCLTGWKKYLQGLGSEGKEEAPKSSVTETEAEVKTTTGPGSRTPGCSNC", "assay": "Displacement of [3H]WIN-55212-2 from CB2 receptor in rat cerebellar membrane at 10 uM after 90 mins by scintillation counting", "type": "cell membranes", "conditions": "Cerebellum"}, "[2]": {"molecular_target": "T2, Fatty-acid amide hydrolase 1 (Rattus norvegicus) (UniProt P97612)", "T2 sequence (whole entry)": "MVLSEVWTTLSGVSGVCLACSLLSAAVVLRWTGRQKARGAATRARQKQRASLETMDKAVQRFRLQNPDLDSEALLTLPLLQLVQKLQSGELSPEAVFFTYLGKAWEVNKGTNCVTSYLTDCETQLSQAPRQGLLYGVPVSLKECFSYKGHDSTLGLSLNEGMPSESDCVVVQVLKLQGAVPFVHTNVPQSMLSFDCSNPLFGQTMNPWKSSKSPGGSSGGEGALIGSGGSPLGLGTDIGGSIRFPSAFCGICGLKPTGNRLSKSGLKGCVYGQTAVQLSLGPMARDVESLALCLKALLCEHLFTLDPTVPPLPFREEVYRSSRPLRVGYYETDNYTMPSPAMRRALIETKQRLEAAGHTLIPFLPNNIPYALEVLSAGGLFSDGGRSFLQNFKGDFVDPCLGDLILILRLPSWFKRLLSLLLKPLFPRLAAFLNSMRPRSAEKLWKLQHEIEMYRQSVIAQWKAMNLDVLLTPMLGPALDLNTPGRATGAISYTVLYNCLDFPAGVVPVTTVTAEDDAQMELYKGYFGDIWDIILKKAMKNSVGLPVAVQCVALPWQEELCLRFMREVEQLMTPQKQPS", "assay": "Inhibition of FAAH in rat brain homogenates assessed as membrane bound [3H]anandamide level at 1 uM relative to control", "type": "tissue-based", "design": "scale not given: the % may be the effect or the level left", "outline": "(§1)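 Brain membrane FAAH. Tissue was homogenized in 50 mM Tris pH 8 with 0.32 M sucrose, spun at 1000g for 5 min, and the supernatant spun at 45,000g for 30 min. The pellet was solubilized in Tris at 0–4 °C, protein measured by Bradford, and samples stored at −70 °C. Substrate was arachidonyl-[1-3H]-ethanolamide, and [3H]ethanolamine was counted in the aqueous phase after chloroform extraction. Conditions were linear in time and protein; activity is given as % of control at 10^-6 and 10^-7 M.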"}, "[3]": {"molecular_target": "Cannabinoid receptor 1 (Mus musculus) (UniProt P47746)", "sequence (P47746 whole entry)": "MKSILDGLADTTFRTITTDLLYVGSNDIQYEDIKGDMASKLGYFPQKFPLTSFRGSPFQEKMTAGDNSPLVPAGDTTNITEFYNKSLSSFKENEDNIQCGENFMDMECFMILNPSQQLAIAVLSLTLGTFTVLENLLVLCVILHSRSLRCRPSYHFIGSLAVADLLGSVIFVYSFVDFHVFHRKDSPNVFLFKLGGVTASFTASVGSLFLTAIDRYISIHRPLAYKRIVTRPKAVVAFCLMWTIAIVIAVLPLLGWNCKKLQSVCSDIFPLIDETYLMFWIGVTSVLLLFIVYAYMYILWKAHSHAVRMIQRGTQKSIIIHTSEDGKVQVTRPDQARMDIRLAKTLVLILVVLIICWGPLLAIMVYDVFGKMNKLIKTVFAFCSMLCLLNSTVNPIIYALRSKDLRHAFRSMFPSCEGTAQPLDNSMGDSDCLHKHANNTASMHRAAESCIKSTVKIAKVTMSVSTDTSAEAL", "assay": "Agonist activity at CB1 receptor in CD1 mouse vas deferens assessed as inhibition of electrically-evoked contraction at 0.01 to 1 nM after 15 mins", "type": "functional, tissue-based", "outline": "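Vasa deferentia from male CD-1 mice (25–30 g) cycled through 5 min stimulation (15 pulses per min, 70 V, 15 Hz, 2 ms) and 10 min rest, with isometric force recorded. Doses were added stepwise at 15 min intervals, and Krebs was replaced before each dose. Inhibition was read 15 min after each dose against the last pre-agonist contraction (100%). One curve was built per tissue.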"}, "[4]": {"molecular_target": "T3, Cannabinoid receptor 1 (Rattus norvegicus, UniProt P20272)", "T3 sequence (P20272 whole entry)": "as the sequence (P47746 whole entry) above, with D95E counted along it", "assay": "Displacement of [3H]SR141716A from CB1 receptor in rat cerebellar membrane after 90 mins by scintillation counting", "type": "cell membranes, Cerebellum", "outline": "(§2)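 Compounds were dissolved in DMSO, then diluted in 20 mM HEPES pH 7.4 with 1 mM MgCl2 and 0.5% fatty-acid-free BSA. Incubation was 30 °C for 90 min, stopped with ice-cold buffer and filtered on GF/C. Ki was derived by Cheng–Prusoff using fixed, independently measured Kd.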"}, "[5]": {"molecular_target": "T1, Cannabinoid receptor 2 (Rattus norvegicus)", "assay": "Displacement of [3H]WIN-55212-2 from CB2 receptor in rat cerebellar membrane at 0.001 nM after 90 mins by scintillation counting", "type": "cell membranes", "conditions": "Cerebellum"}, "[6]": {"molecular_target": "T3, Cannabinoid receptor 1", "assay": "Displacement of [3H]WIN-55212-2 from CB1 receptor in rat cerebellar membrane after 90 mins by scintillation counting", "type": "cell membranes, Cerebellum", "outline": "as §2, with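 “Cerebellar membranes incubated in triplicate with radioligand ([3H]SR141716A 0.4 nM; [3H]WIN-55212-2 1 nM) and compound at 10^-5 to 10^-12 M final. Compounds” for “Compounds”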"}, "[7]": {"molecular_target": "T2, Fatty-acid amide hydrolase 1 (Rattus norvegicus)", "assay": "Inhibition of FAAH in rat brain homogenates assessed as membrane bound [3H]anandamide level at 0.1 uM relative to control", "type": "tissue-based", "design": "scale not given: the % may be the effect or the level left", "outline": "as §1"}}, "note": "Calls of active or inactive are those of the source. No cut-off for these calls is given here.", "data": [{"smiles": "CCCCCCCCCCCCCCCCCCNS(=O)(=O)NCCC", "values": [{"measurement": "Activity", "setting": "[1]", "result": "inactive"}, {"measurement": "Activity", "setting": "[2]", "result": 110, "unit": "%"}, {"measurement": "inhibition", "setting": "[3]", "result": "inactive"}, {"measurement": "Ki", "setting": "[4]", "result": 9.1, "unit": "µM"}, {"measurement": "Activity", "setting": "[5]", "result": "inactive"}, {"measurement": "Ki", "setting": "[6]", "result": "> 10", "unit": "µM"}, {"measurement": "Activity", "setting": "[7]", "result": 109, "unit": "%"}]}, {"smiles": "CCCCC/C=C\\C/C=C\\C/C=C\\C/C=C\\CCCCNS(=O)(=O)NCCC", "values": [{"measurement": "inhibition", "setting": "[3]", "result": "inactive"}, {"measurement": "Ki", "setting": "[4]", "result": 2.34, "unit": "µM"}]}, {"smiles": "CCCCCCCCCCCCCCCCCCNS(N)(=O)=O", "values": [{"measurement": "Activity", "setting": "[2]", "result": 99.4, "unit": "%"}, {"measurement": "inhibition", "setting": "[3]", "result": "inactive"}, {"measurement": "Ki", "setting": "[4]", "result": "> 10", "unit": "µM"}, {"measurement": "Activity", "setting": "[7]", "result": 106, "unit": "%"}]}, {"smiles": "CCCCCCCCCCCCCCNS(N)(=O)=O", "values": [{"measurement": "Activity", "setting": "[2]", "result": 109, "unit": "%"}, {"measurement": "Activity", "setting": "[7]", "result": 109, "unit": "%"}]}, {"smiles": "CCCCC/C=C\\C/C=C\\CCCCCCCCNS(=O)(=O)NCCC", "values": [{"measurement": "inhibition", "setting": "[3]", "result": "inactive"}, {"measurement": "Ki", "setting": "[4]", "result": 7.19, "unit": "µM"}]}, {"smiles": "CCCCCCCC/C=C\\CCCCCCCCNS(=O)(=O)NCCC", "values": [{"measurement": "Activity", "setting": "[2]", "result": 96.5, "unit": "%"}, {"measurement": "inhibition", "setting": "[3]", "result": "inactive"}, {"measurement": "Ki", "setting": "[4]", "result": "> 10", "unit": "µM"}, {"measurement": "Activity", "setting": "[7]", "result": 101, "unit": "%"}]}, {"smiles": "CCCNS(=O)(=O)NC12CC3CC(CC(C3)C1)C2", "values": [{"measurement": "Activity", "setting": "[1]", "result": "inactive"}, {"measurement": "Activity", "setting": "[2]", "result": 92.6, "unit": "%"}, {"measurement": "inhibition", "setting": "[3]", "result": "inactive"}, {"measurement": "Ki", "setting": "[4]", "result": 8.58, "unit": "µM"}, {"measurement": "Activity", "setting": "[5]", "result": "inactive"}, {"measurement": "Ki", "setting": "[6]", "result": 4.23, "unit": "µM"}, {"measurement": "Activity", "setting": "[7]", "result": 90.4, "unit": "%"}]}, {"smiles": "CCCCC/C=C\\C/C=C\\CCCCCCCCNS(N)(=O)=O", "values": [{"measurement": "inhibition", "setting": "[3]", "result": "inactive"}, {"measurement": "Ki", "setting": "[4]", "result": 6.41, "unit": "µM"}]}, {"smiles": "CCCCCCCCCCCCCCCCNS(N)(=O)=O", "values": [{"measurement": "Activity", "setting": "[2]", "result": 103, "unit": "%"}, {"measurement": "Activity", "setting": "[7]", "result": 114, "unit": "%"}]}, {"smiles": "NS(=O)(=O)NC1C2CC3CC(C2)CC1C3", "note": "(configuration not stated)", "values": [{"measurement": "inhibition", "setting": "[3]", "result": "inactive"}]}, {"smiles": "CCCCCCCC/C=C\\CCCCCCCCNS(N)(=O)=O", "values": [{"measurement": "Activity", "setting": "[2]", "result": 102, "unit": "%"}, {"measurement": "inhibition", "setting": "[3]", "result": "inactive"}, {"measurement": "Ki", "setting": "[4]", "result": 1.89, "unit": "µM"}, {"measurement": "Activity", "setting": "[7]", "result": 100, "unit": "%"}]}, {"smiles": "CCCCC/C=C\\C/C=C\\C/C=C\\C/C=C\\CCCCNS(N)(=O)=O", "values": [{"measurement": "inhibition", "setting": "[3]", "result": "inactive"}, {"measurement": "Ki", "setting": "[4]", "result": 4.01, "unit": "µM"}]}, {"smiles": "CCCNS(=O)(=O)NC(C)C12CC3CC(CC(C3)C1)C2", "note": "(configuration not stated)", "values": [{"measurement": "Activity", "setting": "[1]", "result": "inactive"}, {"measurement": "inhibition", "setting": "[3]", "result": "inactive"}, {"measurement": "Ki", "setting": "[4]", "result": "> 10", "unit": "µM"}, {"measurement": "Activity", "setting": "[5]", "result": "inactive"}, {"measurement": "Ki", "setting": "[6]", "result": "> 100", "unit": "µM"}]}, {"smiles": "CCCNS(=O)(=O)NC1C2CC3CC(C2)CC1C3", "note": "(configuration not stated)", "values": [{"measurement": "Activity", "setting": "[1]", "result": "inactive"}, {"measurement": "inhibition", "setting": "[3]", "result": "inactive"}, {"measurement": "Ki", "setting": "[4]", "result": 6.67, "unit": "µM"}, {"measurement": "Activity", "setting": "[5]", "result": "inactive"}, {"measurement": "Ki", "setting": "[6]", "result": "> 10", "unit": "µM"}]}, {"smiles": "CC(NS(N)(=O)=O)C12CC3CC(CC(C3)C1)C2", "note": "(configuration not stated)", "values": [{"measurement": "inhibition", "setting": "[3]", "result": "inactive"}]}, {"smiles": "CCCCCCCCCCCCNS(N)(=O)=O", "values": [{"measurement": "Activity", "setting": "[2]", "result": 99.3, "unit": "%"}, {"measurement": "Activity", "setting": "[7]", "result": 108, "unit": "%"}]}]}
